Results reported in ChEMBL document CHEMBL1134636, “Structure-activity studies on nociceptin analogues: ORL1 receptor binding and biological activity of cyclic disulfide-containing analogues of nociceptin peptides” (J Med Chem, 2001).
pEC50, pIC50: −log10 of the molar value. Peptide text beside a SMILES is read from it.

Tests used:
Nociceptin receptor [1] = target: T1, Nociceptin receptor (Homo sapiens, UniProt P41146); assay: Efficacy for human ORL1 receptor expressing HEK293 cell membrane; type: functional, cell-based
How it was run: (§1)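 Membranes from HEK-293 cells expressing human ORL1 (10 μg) were incubated for 30 min at 24 °C with peptides (0.01 nM to 10 μM) in 20 mM HEPES pH 7.4 with 100 mM NaCl, 10 mM MgCl₂, 1 mM EDTA, 5 μM GDP and 400 pM [³⁵S]GTPγS. Binding was read with WGA-coated SPA beads.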

Nociceptin receptor [2] = target: T1, Nociceptin receptor; assay: Efficacy for human ORL1 receptor expressing HEK293 cells; type: functional, cell-based; how it was run: as §1
Nociceptin receptor [3] = target: T1, Nociceptin receptor; assay: Displacement of [3H]NC from human ORL1 receptor expressing HEK293 cell membrane; type: cell membranes

T1 sequence (P41146 whole entry): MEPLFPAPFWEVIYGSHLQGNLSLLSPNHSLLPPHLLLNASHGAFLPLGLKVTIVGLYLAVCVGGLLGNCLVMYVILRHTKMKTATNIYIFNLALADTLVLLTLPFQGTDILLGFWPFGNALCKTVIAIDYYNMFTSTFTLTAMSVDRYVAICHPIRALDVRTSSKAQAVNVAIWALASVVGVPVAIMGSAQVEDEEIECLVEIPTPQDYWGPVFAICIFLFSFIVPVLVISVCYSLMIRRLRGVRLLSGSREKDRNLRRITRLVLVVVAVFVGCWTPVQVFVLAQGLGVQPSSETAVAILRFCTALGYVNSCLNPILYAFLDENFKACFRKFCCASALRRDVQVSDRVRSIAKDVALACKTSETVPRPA

`C[C@H](NC(=O)[C@H](CO)NC(=O)[C@H](CCCCN)NC(=O)[C@H](CCCN=C(N)N)NC(=O)[C@H](C)NC(=O)[C@H](CS)NC(=O)[C@@H](NC(=O)[C@H](Cc1ccccc1)NC(=O)CNC(=O)CNC(=O)[C@H](Cc1ccccc1)NC(=O)[C@@H](N)CS)[C@@H](C)O)C(=O)N[C@@H](CCCN=C(N)N)C(=O)N[C@@H](CCCCN)C(N)=O` (H-CFGGFTCARKSARK-NH2) gave an Emax (Nociceptin receptor [1]) of 12%.
`C[C@H](NC(=O)CNC(=O)[C@@H](NC(=O)[C@H](Cc1ccccc1)NC(=O)CNC(=O)CNC(=O)[C@H](Cc1ccccc1)NC(=O)[C@@H](N)CS)[C@@H](C)O)C(=O)N[C@@H](CCCN=C(N)N)C(=O)N[C@@H](CCCCN)C(=O)N[C@@H](CS)C(=O)N[C@@H](C)C(=O)N[C@@H](CCCN=C(N)N)C(=O)N[C@@H](CCCCN)C(N)=O` (H-CFGGFTGARKCARK-NH2) was tested, and the Emax (Nociceptin receptor [1]) was 59%.
Compound `C[C@H](NC(=O)CNC(=O)[C@@H](NC(=O)[C@H](Cc1ccccc1)NC(=O)CNC(=O)CNC(=O)[C@H](Cc1ccccc1)NC(=O)[C@@H](N)CS)[C@@H](C)O)C(=O)N[C@@H](CCCNC(=N)N)C(=O)N[C@@H](CCCCN)C(=O)N[C@@H](CO)C(=O)N[C@@H](CS)C(=O)N[C@@H](CCCNC(=N)N)C(=O)N[C@@H](CCCCN)C(N)=O` (H-CFGGFTGARKSCRK-NH2) has a pEC50 (Nociceptin receptor [2]; hek293) of 6.54 and a pIC50 (Nociceptin receptor [3]; hek293) of 5.89.
With `C[C@H](NC(=O)[C@H](CO)NC(=O)[C@H](CCCCN)NC(=O)[C@H](CCCNC(=N)N)NC(=O)[C@H](CS)NC(=O)CNC(=O)[C@@H](NC(=O)[C@H](Cc1ccccc1)NC(=O)CNC(=O)CNC(=O)[C@H](Cc1ccccc1)NC(=O)[C@@H](N)CS)[C@@H](C)O)C(=O)N[C@@H](CCCNC(=N)N)C(=O)N[C@@H](CCCCN)C(N)=O` (H-CFGGFTGCRKSARK-NH2) the pEC50 (Nociceptin receptor [2]; hek293) was under 5.00 and the pIC50 (Nociceptin receptor [3]; hek293) was 5.57.
Compound `C[C@H](NC(=O)[C@H](CS)NC(=O)[C@H](CCCCN)NC(=O)[C@H](CCCN=C(N)N)NC(=O)[C@H](C)NC(=O)[C@H](CS)NC(=O)[C@@H](NC(=O)[C@H](Cc1ccccc1)NC(=O)CNC(=O)CNC(=O)[C@@H](N)Cc1ccccc1)[C@@H](C)O)C(=O)N[C@@H](CCCN=C(N)N)C(=O)N[C@@H](CCCCN)C(N)=O` (H-FGGFTCARKCARK-NH2) has an Emax (Nociceptin receptor [1]) of 94%, a pEC50 (Nociceptin receptor [2]) of 7.53 and a pIC50 (Nociceptin receptor [3]) of 8.52.
`C[C@H](NC(=O)CNC(=O)[C@@H](NC(=O)[C@H](Cc1ccccc1)NC(=O)CNC(=O)CNC(=O)[C@@H](N)Cc1ccccc1)[C@@H](C)O)C(=O)N[C@@H](CCCNC(=N)N)C(=O)N[C@@H](CCCCN)C(=O)N[C@@H](CS)C(=O)N[C@@H](C)C(=O)N[C@@H](CCCNC(=N)N)C(=O)N[C@@H](CCCCN)C(=O)N[C@@H](CS)C(N)=O` (H-FGGFTGARKCARKC-NH2) gave a pEC50 (Nociceptin receptor [2]) of 8.41 and a pIC50 (Nociceptin receptor [3]) of 9.33.
`C[C@H](NC(=O)CNC(=O)[C@@H](NC(=O)[C@H](Cc1ccccc1)NC(=O)CNC(=O)CNC(=O)[C@@H](N)Cc1ccccc1)[C@@H](C)O)C(=O)N[C@@H](CCCN=C(N)N)C(=O)N[C@@H](CCCCN)C(=O)N[C@@H](CS)C(=O)N[C@@H](C)C(=O)N[C@@H](CCCN=C(N)N)C(=O)N[C@@H](CCCCN)C(=O)N[C@@H](CS)C(N)=O` (H-FGGFTGARKCARKC-NH2) showed an Emax (Nociceptin receptor [1]) of 105%.
`CC(C)C[C@H](NC(=O)[C@H](CCCCN)NC(=O)[C@H](CCCN=C(N)N)NC(=O)[C@H](C)NC(=O)[C@H](CO)NC(=O)[C@H](CCCCN)NC(=O)[C@H](CCCN=C(N)N)NC(=O)[C@H](C)NC(=O)CNC(=O)[C@@H](NC(=O)[C@H](Cc1ccccc1)NC(=O)CNC(=O)CNC(=O)[C@@H](N)Cc1ccccc1)[C@@H](C)O)C(N)=O` (H-FGGFTGARKSARKL-NH2) showed an Emax (Nociceptin receptor [1]) of 105%, a pEC50 (Nociceptin receptor [2]) of 8.71 and a pIC50 (Nociceptin receptor [3]) of 9.28.
For `C[C@H](NC(=O)[C@H](CO)NC(=O)[C@H](CCCCN)NC(=O)[C@H](CCCNC(=N)N)NC(=O)[C@H](CS)NC(=O)CNC(=O)[C@@H](NC(=O)[C@H](Cc1ccccc1)NC(=O)CNC(=O)CNC(=O)[C@@H](N)Cc1ccccc1)[C@@H](C)O)C(=O)N[C@@H](CCCNC(=N)N)C(=O)N[C@@H](CCCCN)C(=O)N[C@@H](CS)C(N)=O` (H-FGGFTGCRKSARKC-NH2), the pEC50 (Nociceptin receptor [2]) was 7.65 and the pIC50 (Nociceptin receptor [3]) was 7.43.
`C[C@H](NC(=O)[C@H](CO)NC(=O)[C@H](CCCCN)NC(=O)[C@H](CCCN=C(N)N)NC(=O)[C@H](CS)NC(=O)CNC(=O)[C@@H](NC(=O)[C@H](Cc1ccccc1)NC(=O)CNC(=O)CNC(=O)[C@@H](N)Cc1ccccc1)[C@@H](C)O)C(=O)N[C@@H](CCCN=C(N)N)C(=O)N[C@@H](CCCCN)C(=O)N[C@@H](CS)C(N)=O` (H-FGGFTGCRKSARKC-NH2) was tested, and the Emax (Nociceptin receptor [1]) was 101%.
In the case of `C[C@@H](O)[C@H](NC(=O)[C@H](Cc1ccccc1)NC(=O)CNC(=O)CNC(=O)[C@@H](N)Cc1ccccc1)C(=O)NCC(=O)N[C@@H](CS)C(=O)N[C@@H](CCCN=C(N)N)C(=O)N[C@@H](CCCCN)C(=O)N[C@@H](CO)C(=O)N[C@@H](CS)C(=O)N[C@@H](CCCN=C(N)N)C(=O)N[C@@H](CCCCN)C(N)=O` (H-FGGFTGCRKSCRK-NH2), the Emax (Nociceptin receptor [1]) was 99%, the pEC50 (Nociceptin receptor [2]) was 7.58 and the pIC50 (Nociceptin receptor [3]) was 8.06.
Compound `C[C@H](NC(=O)[C@H](CO)NC(=O)[C@H](CCCCN)NC(=O)[C@H](CCCN=C(N)N)NC(=O)[C@H](C)NC(=O)[C@@H]1CSSC[C@H](N)C(=O)N[C@@H](Cc2ccccc2)C(=O)NCC(=O)NCC(=O)N[C@@H](Cc2ccccc2)C(=O)N[C@@H]([C@@H](C)O)C(=O)N1)C(=O)N[C@@H](CCCN=C(N)N)C(=O)N[C@@H](CCCCN)C(N)=O` (HELM PEPTIDE1{C.F.G.G.F.T.C.A.R.K.S.A.R.K.[am]}$PEPTIDE1,PEPTIDE1,1:R3-7:R3$$$V2.0) has an Emax (Nociceptin receptor [1]) of 18%.
Compound `C[C@@H]1NC(=O)CNC(=O)[C@H]([C@@H](C)O)NC(=O)[C@H](Cc2ccccc2)NC(=O)CNC(=O)CNC(=O)[C@H](Cc2ccccc2)NC(=O)[C@@H](N)CSSC[C@@H](C(=O)N[C@@H](C)C(=O)N[C@@H](CCCN=C(N)N)C(=O)N[C@@H](CCCCN)C(N)=O)NC(=O)[C@H](CCCCN)NC(=O)[C@H](CCCN=C(N)N)NC1=O` (HELM PEPTIDE1{C.F.G.G.F.T.G.A.R.K.C.A.R.K.[am]}$PEPTIDE1,PEPTIDE1,1:R3-11:R3$$$V2.0) has an Emax (Nociceptin receptor [1]) of 81%.
`C[C@@H]1NC(=O)CNC(=O)[C@H]([C@@H](C)O)NC(=O)[C@H](Cc2ccccc2)NC(=O)CNC(=O)CNC(=O)[C@H](Cc2ccccc2)NC(=O)[C@@H](N)CSSC[C@@H](C(=O)N[C@@H](CCCNC(=N)N)C(=O)N[C@@H](CCCCN)C(N)=O)NC(=O)[C@H](CO)NC(=O)[C@H](CCCCN)NC(=O)[C@H](CCCNC(=N)N)NC1=O` (HELM PEPTIDE1{C.F.G.G.F.T.G.A.R.K.S.C.R.K.[am]}$PEPTIDE1,PEPTIDE1,1:R3-12:R3$$$V2.0) showed a pEC50 (Nociceptin receptor [2]) of 6.36 and a pIC50 (Nociceptin receptor [3]) of 6.41.
`C[C@H](NC(=O)[C@H](CO)NC(=O)[C@H](CCCCN)NC(=O)[C@H](CCCNC(=N)N)NC(=O)[C@@H]1CSSC[C@H](N)C(=O)N[C@@H](Cc2ccccc2)C(=O)NCC(=O)NCC(=O)N[C@@H](Cc2ccccc2)C(=O)N[C@@H]([C@@H](C)O)C(=O)NCC(=O)N1)C(=O)N[C@@H](CCCNC(=N)N)C(=O)N[C@@H](CCCCN)C(N)=O` (HELM PEPTIDE1{C.F.G.G.F.T.G.C.R.K.S.A.R.K.[am]}$PEPTIDE1,PEPTIDE1,1:R3-8:R3$$$V2.0) gave a pEC50 (Nociceptin receptor [2]) of under 5.00 and a pIC50 (Nociceptin receptor [3]) of 6.06.
Compound `C[C@H](NC(=O)[C@@H]1CSSC[C@H](NC(=O)[C@@H](NC(=O)[C@H](Cc2ccccc2)NC(=O)CNC(=O)CNC(=O)[C@@H](N)Cc2ccccc2)[C@@H](C)O)C(=O)N[C@@H](C)C(=O)N[C@@H](CCCNC(=N)N)C(=O)N[C@@H](CCCCN)C(=O)N1)C(=O)N[C@@H](CCCNC(=N)N)C(=O)N[C@@H](CCCCN)C(N)=O` (HELM PEPTIDE1{F.G.G.F.T.C.A.R.K.C.A.R.K.[am]}$PEPTIDE1,PEPTIDE1,6:R3-10:R3$$$V2.0) has an Emax (Nociceptin receptor [1]) of 99%, a pEC50 (Nociceptin receptor [2]) of 7.50 and a pIC50 (Nociceptin receptor [3]) of 9.08.
`C[C@H](NC(=O)CNC(=O)[C@@H](NC(=O)[C@H](Cc1ccccc1)NC(=O)CNC(=O)CNC(=O)[C@@H](N)Cc1ccccc1)[C@@H](C)O)C(=O)N[C@@H](CCCNC(=N)N)C(=O)N[C@@H](CCCCN)C(=O)N[C@H]1CSSC[C@@H](C(N)=O)NC(=O)[C@H](CCCCN)NC(=O)[C@H](CCCNC(=N)N)NC(=O)[C@H](C)NC1=O` (HELM PEPTIDE1{F.G.G.F.T.G.A.R.K.C.A.R.K.C.[am]}$PEPTIDE1,PEPTIDE1,10:R3-14:R3$$$V2.0) showed a pEC50 (Nociceptin receptor [2]) of 8.36 and a pIC50 (Nociceptin receptor [3]) of 9.91.
Compound `C[C@H](NC(=O)CNC(=O)[C@@H](NC(=O)[C@H](Cc1ccccc1)NC(=O)CNC(=O)CNC(=O)[C@@H](N)Cc1ccccc1)[C@@H](C)O)C(=O)N[C@@H](CCCN=C(N)N)C(=O)N[C@@H](CCCCN)C(=O)N[C@H]1CSSC[C@@H](C(N)=O)NC(=O)[C@H](CCCCN)NC(=O)[C@H](CCCN=C(N)N)NC(=O)[C@H](C)NC1=O` (HELM PEPTIDE1{F.G.G.F.T.G.A.R.K.C.A.R.K.C.[am]}$PEPTIDE1,PEPTIDE1,10:R3-14:R3$$$V2.0) has an Emax (Nociceptin receptor [1]) of 99%.
`C[C@@H]1NC(=O)[C@H](CO)NC(=O)[C@H](CCCCN)NC(=O)[C@H](CCCNC(=N)N)NC(=O)[C@@H](NC(=O)CNC(=O)[C@@H](NC(=O)[C@H](Cc2ccccc2)NC(=O)CNC(=O)CNC(=O)[C@@H](N)Cc2ccccc2)[C@@H](C)O)CSSC[C@@H](C(N)=O)NC(=O)[C@H](CCCCN)NC(=O)[C@H](CCCNC(=N)N)NC1=O` (HELM PEPTIDE1{F.G.G.F.T.G.C.R.K.S.A.R.K.C.[am]}$PEPTIDE1,PEPTIDE1,7:R3-14:R3$$$V2.0) gave a pEC50 (Nociceptin receptor [2]) of 7.60 and a pIC50 (Nociceptin receptor [3]) of 8.30.
For `C[C@@H]1NC(=O)[C@H](CO)NC(=O)[C@H](CCCCN)NC(=O)[C@H](CCCN=C(N)N)NC(=O)[C@@H](NC(=O)CNC(=O)[C@@H](NC(=O)[C@H](Cc2ccccc2)NC(=O)CNC(=O)CNC(=O)[C@@H](N)Cc2ccccc2)[C@@H](C)O)CSSC[C@@H](C(N)=O)NC(=O)[C@H](CCCCN)NC(=O)[C@H](CCCN=C(N)N)NC1=O` (HELM PEPTIDE1{F.G.G.F.T.G.C.R.K.S.A.R.K.C.[am]}$PEPTIDE1,PEPTIDE1,7:R3-14:R3$$$V2.0), the Emax (Nociceptin receptor [1]) was 95%.
